ChEMBL document CHEMBL1143542, “Structure-activity relationships of bivalent aminoglycosides and evaluation of their microbiological activities” (2005)
Values after ≈ are worked out from the molar mass of the structure shown.

Key:
Enterococcus faecalis = assay: In vitro minimum inhibitory concentration against Enterococcus faecalis 29212; format: functional
Summary of the method: (§1)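 Broth microdilution following CLSI M100-S12. Stocks were 10 mg/mL in water, diluted in Mueller–Hinton broth to a top level of 128, then serially 2-fold in plates. Bacteria in cation-adjusted Mueller–Hinton broth were mixed 1:1 with drug and incubated 16–20 h at 35 °C. MIC was the lowest concentration with no visible growth. Run in duplicate with no-antibiotic and no-inoculum (sterility) controls.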

Pseudomonas aeruginosa [1] = assay: In vitro minimum inhibitory concentration against Pseudomonas aeruginosa ATCC 27853; format: functional; summary of the method: as §1
Escherichia coli = assay: In vitro minimum inhibitory concentration against Escherichia coli ATCC 25922; format: functional; summary of the method: as §1
Pseudomonas aeruginosa [2] = assay: In vitro minimum inhibitory concentration against Pseudomonas aeruginosa PAO-1 Minimum inhibitory concentration against Pseudomonas aeruginosa PAO-1; format: functional; summary of the method: as §1
Staphylococcus aureus [3] = assay: In vitro minimum inhibitory concentration against Staphylococcus aureus MRSA 3359; format: functional; summary of the method: as §1
Staphylococcus aureus [4] = assay: In vitro minimum inhibitory concentration against Staphylococcus aureus ATCC 29213; format: functional; summary of the method: as §1
Pseudomonas aeruginosa [5] = assay: In vitro minimum inhibitory concentration against Pseudomonas aeruginosa PAO-1; format: functional; summary of the method: as §1
Pseudomonas aeruginosa [6] = assay: Susceptibility testing against Pseudomonas aeruginosa PAE_NUH21; S=Susceptible; format: functional, organism-based
Summary of the method: (§2)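 Disk diffusion susceptibility profiling against a panel of empirically used antipseudomonal antibiotics. Each strain was categorised as susceptible (S) or intermediate (I).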

Pseudomonas aeruginosa [7] = assay: Susceptibility testing against Pseudomonas aeruginosa ATCC 27853; S=Susceptible; format: functional, organism-based; summary of the method: as §2
Pseudomonas aeruginosa [8] = assay: Susceptibility testing against Pseudomonas aeruginosa PAE_NUH20; S=Susceptible; format: functional, organism-based; summary of the method: as §2
Pseudomonas aeruginosa [9] = assay: Susceptibility testing against Pseudomonas aeruginosa PAE_NUH17; S=Susceptible; format: functional, organism-based; summary of the method: as §2
Pseudomonas aeruginosa [10] = assay: Susceptibility testing against Pseudomonas aeruginosa PAE_NUH06; R=Resistant; format: functional, organism-based
Summary of the method: (§3)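 Disk diffusion susceptibility profiling of P. aeruginosa reference and clinical isolates against empirically used antipseudomonal antibiotics. Each isolate was categorised as susceptible, intermediate or resistant.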

Pseudomonas aeruginosa [11] = assay: Susceptibility testing against Pseudomonas aeruginosa PAE_NUH19; S=Susceptible; format: functional, organism-based; summary of the method: as §2
Pseudomonas aeruginosa [12] = assay: Susceptibility testing against Pseudomonas aeruginosa PAE_NUH03; R=Resistant; format: functional, organism-based; summary of the method: as §3
Pseudomonas aeruginosa [13] = assay: Susceptibility testing against Pseudomonas aeruginosa PAE_NUH04; R=Resistant; format: functional, organism-based; summary of the method: as §3
Pseudomonas aeruginosa [14] = assay: Susceptibility testing against Pseudomonas aeruginosa PAE_NUH22; S=Susceptible; format: functional, organism-based; summary of the method: as §2
Pseudomonas aeruginosa [15] = assay: Susceptibility testing against Pseudomonas aeruginosa PAE_NUH23; S=Susceptible; format: functional, organism-based; summary of the method: as §2
Pseudomonas aeruginosa [16] = assay: Susceptibility testing against Pseudomonas aeruginosa PAE_NUH18; S=Susceptible; format: functional, organism-based; summary of the method: as §2
Pseudomonas aeruginosa [17] = assay: Susceptibility testing against Pseudomonas aeruginosa PAE_NUH02; R=Resistant; format: functional, organism-based; summary of the method: as §3
Pseudomonas aeruginosa [18] = assay: Susceptibility testing against Pseudomonas aeruginosa PAE_NUH25; S=Susceptible; format: functional, organism-based; summary of the method: as §2
Pseudomonas aeruginosa [19] = assay: Susceptibility testing against Pseudomonas aeruginosa PAE_NUH01; R=Resistant; format: functional, organism-based; summary of the method: as §3
Pseudomonas aeruginosa [20] = assay: Susceptibility testing against Pseudomonas aeruginosa PAE_NUH07; S=Susceptible; format: functional, organism-based; summary of the method: as §2
Pseudomonas aeruginosa [21] = assay: Susceptibility testing against Pseudomonas aeruginosa PAE_NUH24; S=Susceptible; format: functional, organism-based; summary of the method: as §2
Pseudomonas aeruginosa [22] = assay: Susceptibility testing against Pseudomonas aeruginosa PAE_NUH05; R=Resistant; format: functional, organism-based; summary of the method: as §3

SMILES: CN(CCOCCOCCN(C)C[C@@H](O)CO[C@@H]1[C@@H](O)[C@H](N)C[C@H](N)[C@H]1O[C@H]1O[C@H](CN)[C@@H](O)[C@H](O)[C@H]1N)C[C@@H](O)CO[C@@H]1[C@@H](O)[C@H](N)C[C@H](N)[C@H]1O[C@H]1O[C@H](CN)[C@@H](O)[C@H](O)[C@H]1N
- MIC (Enterococcus faecalis): > 50 µg/mL
- MIC (Pseudomonas aeruginosa [1]): > 50 µg/mL
- MIC (Escherichia coli): > 50 µg/mL
- MIC (Pseudomonas aeruginosa [2]): > 50 µg/mL
- MIC (Staphylococcus aureus [3]): > 50 µg/mL
- MIC (Staphylococcus aureus [4]): > 50 µg/mL

SMILES: NC[C@@H]1C[C@H](O)[C@@H](N)[C@H](O[C@H]2[C@H](O)[C@@H](OC[C@@H](O)CNCCCCNC[C@@H](O)CO[C@@H]3[C@@H](O)[C@H](O[C@H]4O[C@H](CN)[C@@H](O)C[C@H]4N)[C@@H](N)C[C@H]3N)[C@H](N)C[C@@H]2N)O1
- MIC (Enterococcus faecalis): 32 µg/mL (≈ 39.4 µM)
- MIC (Pseudomonas aeruginosa [1]): 2 µg/mL (≈ 2.46 µM)
- MIC (Escherichia coli): 4 µg/mL (≈ 4.92 µM)
- MIC (Pseudomonas aeruginosa [2]): 2 µg/mL (≈ 2.46 µM)
- MIC (Staphylococcus aureus [3]): 16 µg/mL (≈ 19.7 µM)
- MIC (Staphylococcus aureus [4]): 0.5 µg/mL (≈ 0.615 µM)

SMILES: NC[C@@H]1C[C@H](O)[C@@H](N)[C@H](O[C@H]2[C@H](O)[C@@H](OC[C@@H](O)CN[C@H]3CC[C@H](NC[C@@H](O)CO[C@@H]4[C@@H](O)[C@H](O[C@H]5O[C@H](CN)[C@@H](O)C[C@H]5N)[C@@H](N)C[C@H]4N)CC3)[C@H](N)C[C@@H]2N)O1
- MIC (Enterococcus faecalis): 32 µg/mL (≈ 38.1 µM)
- MIC (Pseudomonas aeruginosa [1]): 2 µg/mL (≈ 2.38 µM)
- MIC (Escherichia coli): 4 µg/mL (≈ 4.77 µM)
- MIC (Pseudomonas aeruginosa [2]): 2 µg/mL (≈ 2.38 µM)
- MIC (Staphylococcus aureus [3]): 16 µg/mL (≈ 19.1 µM)
- MIC (Staphylococcus aureus [4]): 0.5 µg/mL (≈ 0.596 µM)

SMILES: CCN(CCN(CC)C[C@@H](O)CO[C@@H]1[C@@H](O)[C@H](N)C[C@H](N)[C@H]1O[C@H]1O[C@H](CN)[C@@H](O)[C@H](O)[C@H]1N)C[C@@H](O)CO[C@@H]1[C@@H](O)[C@H](N)C[C@H](N)[C@H]1O[C@H]1O[C@H](CN)[C@@H](O)[C@H](O)[C@H]1N
- MIC (Pseudomonas aeruginosa [5]): > 50 µg/mL
- MIC (Enterococcus faecalis): > 50 µg/mL
- MIC (Pseudomonas aeruginosa [1]): > 50 µg/mL
- MIC (Escherichia coli): > 50 µg/mL
- MIC (Staphylococcus aureus [3]): > 50 µg/mL
- MIC (Staphylococcus aureus [4]): > 50 µg/mL

SMILES: CN(CCCCCCN(C)C[C@@H](O)CO[C@@H]1[C@@H](O)[C@H](N)C[C@H](N)[C@H]1O[C@H]1O[C@H](CN)[C@@H](O)[C@H](O)[C@H]1N)C[C@@H](O)CO[C@@H]1[C@@H](O)[C@H](N)C[C@H](N)[C@H]1O[C@H]1O[C@H](CN)[C@@H](O)[C@H](O)[C@H]1N
- MIC (Enterococcus faecalis): > 50 µg/mL
- MIC (Pseudomonas aeruginosa [1]): 12.5 µg/mL (≈ 13.9 µM)
- MIC (Escherichia coli): 25 µg/mL (≈ 27.7 µM)
- MIC (Pseudomonas aeruginosa [2]): 50 µg/mL (≈ 55.5 µM)
- MIC (Staphylococcus aureus [3]): > 50 µg/mL
- MIC (Staphylococcus aureus [4]): 6.3 µg/mL (≈ 6.99 µM)

SMILES: NC[C@H]1O[C@H](O[C@H]2[C@H](OC[C@@H](O)CNCCCCNC[C@@H](O)CO[C@@H]3[C@@H](O)[C@H](N)C[C@H](N)[C@H]3O[C@H]3O[C@H](CN)[C@@H](O)C[C@H]3N)[C@@H](O)[C@H](N)C[C@@H]2N)[C@H](N)[C@@H](O)[C@@H]1O
- MIC (Enterococcus faecalis): 32 µg/mL (≈ 38.6 µM)
- MIC (Pseudomonas aeruginosa [1]): 4 µg/mL (≈ 4.83 µM)
- MIC (Escherichia coli): 16 µg/mL (≈ 19.3 µM)
- MIC (Pseudomonas aeruginosa [2]): 4 µg/mL (≈ 4.83 µM)
- MIC (Staphylococcus aureus [3]): 16 µg/mL (≈ 19.3 µM)
- MIC (Staphylococcus aureus [4]): 2 µg/mL (≈ 2.41 µM)

SMILES: CN(CCCCN(C)C[C@@H](O)CO[C@@H]1[C@@H](O)[C@H](N)C[C@H](N)[C@H]1O[C@H]1O[C@H](CN)[C@@H](O)C[C@H]1N)C[C@H](O)CO[C@@H]1[C@@H](O)[C@H](N)C[C@H](N)[C@H]1O[C@H]1O[C@H](CN)[C@@H](O)[C@H](O)[C@H]1N
- MIC (Enterococcus faecalis): > 50 µg/mL
- MIC (Pseudomonas aeruginosa [1]): 16 µg/mL (≈ 18.7 µM)
- MIC (Escherichia coli): 16 µg/mL (≈ 18.7 µM)
- MIC (Pseudomonas aeruginosa [2]): 16 µg/mL (≈ 18.7 µM)
- MIC (Staphylococcus aureus [3]): 32 µg/mL (≈ 37.3 µM)
- MIC (Staphylococcus aureus [4]): 2 µg/mL (≈ 2.33 µM)

SMILES: NCC[C@H](O)C(=O)N[C@@H]1C[C@H](N)[C@@H](O[C@H]2O[C@H](CN)[C@@H](O)[C@H](O)[C@H]2O)[C@H](O)[C@H]1O[C@H]1O[C@H](CO)[C@@H](O)[C@H](N)[C@H]1O
- Activity (Pseudomonas aeruginosa [6]): Susceptible
- Activity (Pseudomonas aeruginosa [7]): Susceptible
- Activity (Pseudomonas aeruginosa [8]): Susceptible
- Activity (Pseudomonas aeruginosa [9]): Susceptible
- Activity (Pseudomonas aeruginosa [10]): Resistant
- Activity (Pseudomonas aeruginosa [11]): Susceptible
- Activity (Pseudomonas aeruginosa [12]): Resistant
- Activity (Pseudomonas aeruginosa [13]): Resistant
- Activity (Pseudomonas aeruginosa [14]): Susceptible
- Activity (Pseudomonas aeruginosa [15]): Susceptible
- Activity (Pseudomonas aeruginosa [16]): Susceptible
- Activity (Pseudomonas aeruginosa [17]): Resistant
- Activity (Pseudomonas aeruginosa [18]): Susceptible
- Activity (Pseudomonas aeruginosa [19]): Resistant
- Activity (Pseudomonas aeruginosa [20]): Susceptible
- Activity (Pseudomonas aeruginosa [21]): Susceptible
- Activity (Pseudomonas aeruginosa [22]): Resistant

SMILES: CN(CCCCN(C)C[C@@H](O)CO[C@@H]1[C@@H](O)[C@H](O[C@H]2O[C@H](CN)[C@@H](O)C[C@H]2N)[C@@H](N)C[C@H]1N)C[C@H](O)CO[C@@H]1[C@@H](O)[C@H](O[C@@H]2O[C@H](CN)C[C@H](O)[C@H]2N)[C@@H](N)C[C@H]1N
- MIC (Enterococcus faecalis): 20.9 µg/mL (≈ 24.8 µM)
- MIC (Pseudomonas aeruginosa [1]): 10.4 µg/mL (≈ 12.4 µM)
- MIC (Escherichia coli): 5.2 µg/mL (≈ 6.18 µM)
- MIC (Pseudomonas aeruginosa [2]): 2.6 µg/mL (≈ 3.09 µM)
- MIC (Staphylococcus aureus [3]): 20.9 µg/mL (≈ 24.8 µM)
- MIC (Staphylococcus aureus [4]): 0.6 µg/mL (≈ 0.713 µM)
